In ChEMBL document CHEMBL1125321, “Synthesis and biological activity of 13-epi-avermectins: potent anthelmintic agents with an increased margin of safety” (J Med Chem, 1992):

How the values were obtained:
Artemia salina = experiment: Compound is evaluated in vitro for brine shrimp (Artemia salina) activity.; format: functional
Cooperia [1] = experiment: Compound is evaluated in vivo for anthelmintic activity against Cooperia species (C. species) parasite in sheep; activity at 0.1 mg/kg; format: functional
Procedure, shortened: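 Sheep with patent nematode infections, randomly assigned to treatment or control; one sheep per compound, two vehicle-only controls. Single oral dose of 0.1 mg/kg. Necropsy 7 days after dosing to count residual worm burdens. Efficacy is % reduction from control, scored 0 = <50%, 1 = 51–75%, 2 = 76–95%, 3 = >95%.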

Haemonchus contortus = experiment: Compound is evaluated in vivo for anthelmintic activity against Haemonchus contortus (H.c) parasite in sheep; activity at 0.1 mg/kg; format: functional
Procedure, shortened: (§1)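 Sheep with patent infections randomly assigned; one sheep per compound, two vehicle-only controls. Single oral dose 0.1 mg/kg. Necropsy 7 days post-dose, residual worm burdens counted. Efficacy as % reduction from control, scored 0 = <50%, 1 = 51-75%, 2 = 76-95%, 3 = >95%.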

[2] = Compound is evaluated for acute toxicity in mice; format: organism-based; conditions: mouse, in vivo
Procedure, shortened: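 Male CD-1 mice, groups of five per dose randomly allocated; several doses given orally in vehicle by calibrated syringe with blunt-tipped needle. Deaths counted 7 days after dosing; estimated LD50 derived by the method of dose-pair responses.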

[3] = system: Oesophagostomum columbianum; experiment: Compound is evaluated in vivo for anthelmintic activity against Oesophagostomum columbianum (Oe. c) parasite in sheep; activity at 0.1 mg/kg; format: functional; procedure, shortened: as §1
[4] = system: Teladorsagia circumcincta; experiment: Compound is evaluated in vivo for anthelmintic activity against Ostertagia circumcincta (Os. c) parasite in sheep; activity at 0.1 mg/kg; format: functional; procedure, shortened: as §1
Trichostrongylus axei = experiment: Compound is evaluated in vivo for anthelmintic activity against Trichostrongylus axei (T.a) parasite in sheep; activity at 0.1 mg/kg; format: functional; procedure, shortened: as §1
[5] = system: Trichostrongylus colubriformis; experiment: Compound is evaluated in vivo for anthelmintic activity against Trichostrongylus colubriformis (T.c) parasite in sheep; activity at 0.1 mg/kg; format: functional; procedure, shortened: as §1
Cooperia [6] = experiment: Compound is evaluated in vivo for anthelmintic activity against Cooperia species (C. species) parasite in sheep; activity at 0.1 mg/kg; value ranges from 76-95%; format: functional; procedure, shortened: as §1

Row | SMILES | IC100 (Artemia salina) | Activity (Cooperia [1]) | Activity (Haemonchus contortus) | LD50 [2] | Activity [3] | Activity [4] | Activity (Trichostrongylus axei) | Activity [5] | Activity (Cooperia [6])
1 | CC[C@H](C)[C@H]1O[C@@]2(C[C@@H]3C[C@@H](C/C=C(\C)[C@H](O[C@@H]4C[C@H](OC)C(O[C@H]5C[C@H](OC)[C@@H](O)[C@H](C)O5)[C@H](C)O4)[C@@H](C)/C=C/C=C4\CO[C@@H]5[C@H](O)C(C)=C[C@@H](C(=O)O3)[C@]45O)O2)C[C@H](O)[C@@H]1C (some centres undefined) | 20850 ng/mL |  |  |  |  |  |  |  | 
2 | CC[C@H](C)[C@H]1O[C@]2(C=C[C@@H]1C)C[C@@H]1C[C@@H](C/C=C(\C)[C@H](O[C@@H]3C[C@H](OC)C(O[C@H]4C[C@H](OC)[C@@H](O)[C@H](C)O4)[C@H](C)O3)[C@@H](C)/C=C/C=C3\CO[C@@H]4[C@H](O)C(C)=C[C@@H](C(=O)O1)[C@]34O)O2 (some centres undefined) | 10415 ng/mL |  |  |  |  |  |  |  | 
3 | CC[C@H](C)[C@H]1O[C@@]2(C[C@@H]3C[C@@H](C/C=C(\C)[C@H](O[C@H]4C[C@H](OC)C(O[C@H]5C[C@H](OC)[C@@H](O)[C@H](C)O5)[C@H](C)O4)[C@@H](C)/C=C/C=C4\CO[C@@H]5[C@H](O)C(C)=C[C@@H](C(=O)O3)[C@]45O)O2)C[C@H](O)[C@@H]1C (some centres undefined) | 650 ng/mL | >95% | >95% | 540 mg/kg | >95% | >95% | >95% | >95% | 
4 | CC[C@H](C)[C@H]1O[C@]2(C=C[C@@H]1C)C[C@@H]1C[C@@H](C/C=C(\C)[C@H](O[C@H]3C[C@H](OC)C(O[C@H]4C[C@H](OC)[C@@H](O)[C@H](C)O4)[C@H](C)O3)[C@@H](C)/C=C/C=C3\CO[C@@H]4[C@H](O)C(C)=C[C@@H](C(=O)O1)[C@]34O)O2 (some centres undefined) | 870 ng/mL |  | >95% | 160 mg/kg | >95% | >95% | >95% | >95% | 76%
5 | CC[C@H](C)[C@H]1O[C@]2(C=C[C@@H]1C)C[C@@H]1C[C@@H](C/C=C(\C)[C@@H](O[C@H]3C[C@H](OC)[C@@H](O[C@H]4C[C@H](OC)[C@@H](O)[C@H](C)O4)[C@H](C)O3)[C@@H](C)/C=C/C=C3\CO[C@@H]4[C@H](O)C(C)=C[C@@H](C(=O)O1)[C@]34O)O2 [ABAMECTIN COMPONENT B1A] | 356 ng/mL |  |  | 19 mg/kg |  |  |  |  | 
6 | CCC(C)C1O[C@]2(C=C[C@@H]1C)C[C@@H]1CC(C/C=C(\C)[C@@H](OC3C[C@H](OC)[C@@H](OC4C[C@H](OC)[C@@H](O)[C@H](C)O4)[C@H](C)O3)[C@@H](C)/C=C/C=C3\COC4[C@H](O)C(C)=CC(C(=O)O1)[C@]34O)O2 (some centres undefined) [AVERMECTIN B1A] |  | >95% | >95% |  | >95% | >95% | >95% | >95% | 
7 | COC1CC(OC2C(C)OC(O[C@@H]3/C(C)=C/C[C@@H]4C[C@@H](C[C@]5(CC(O)[C@H](C)[C@@H](C(C)C)O5)O4)OC(=O)[C@@H]4C=C(C)[C@@H](O)[C@H]5OC/C(=C\C=C\[C@@H]3C)[C@]54O)CC2OC)OC(C)C1O (some centres undefined) [AVERMECTIN B2] | 220 ng/mL | >95% | >95% | 50 mg/kg | >95% | >95% | >95% | >95% | 
